# Measurements taken from ChEMBL document CHEMBL1649253, “New approach for drug susceptibility testing: monitoring the stress response of mycobacteria” (2009).
# Key:
# [1] = test system: Mycobacterium tuberculosis; test: Antibacterial activity against Mycobacterium tuberculosis H37Ra by broth microdilution method; assay type: functional
# Outline: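 Broth microdilution in supplemented 7H9 (complete) medium with twofold drug dilutions. Inoculum 10^6 CFU/ml from cultures grown at 37°C to mid- or late-log phase. Incubated 21 days at 37°C, then turbidity inspected by eye against drug-free controls. MIC is the lowest concentration with no visible growth.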
# [2] = test system: Mycobacterium tuberculosis; test: Antibacterial activity against Mycobacterium tuberculosis H37Ra by 7H9 broth dilution method; assay type: functional
# [3] = test system: Mycobacterium tuberculosis; test: Antibacterial activity against Mycobacterium tuberculosis H37Ra by 7H10 agar plate method; assay type: functional
# [4] = test system: Mycobacterium tuberculosis; test: Antibacterial activity against Mycobacterium tuberculosis H37Ra by BACTEC method; assay type: functional
# [5] = test system: Mycobacterium tuberculosis; test: Antibacterial activity against Mycobacterium tuberculosis H37Ra by BACTEC MGIT 960 method; assay type: functional
# [6] = test system: Mycobacterium tuberculosis; test: Antibacterial activity against Mycobacterium tuberculosis H37Ra by 7H11 agar plate method
SMILES,MIC [1] [µg/mL],MIC [2] [µg/mL],MIC [3] [µg/mL],MIC [4] [µg/mL],MIC [5] [µg/mL],MIC [6] [µg/mL]
CC[C@@H](CO)NCCN[C@@H](CC)CO [ETHAMBUTOL],5,2,5,,,
NNC(=O)c1ccncc1 [ISONIAZID],0.2,0.25,0.2,0.03,,
CO[C@H]1/C=C/O[C@@]2(C)Oc3c(C)c(O)c4c(O)c(c(/C=N/N5CCN(C)CC5)c(O)c4c3C2=O)NC(=O)/C(C)=C\C=C\[C@H](C)[C@H](O)[C@@H](C)[C@@H](O)[C@@H](C)[C@H](OC(C)=O)[C@@H]1C [RIFAMPIN],0.2,0.125,0.2,0.25,,
NC(=O)c1cnccn1 [PYRAZINAMIDE],50,,,,20,50
